Laboratory results reported in ChEMBL document CHEMBL2062375, “Discovery of an orally efficacious inhibitor of anaplastic lymphoma kinase” (J Med Chem, 2012).
The source made the active and inactive calls. No cut-off for these calls is given here.

Assays:
[1] = target: T1, Ribosomal protein S6 kinase alpha-6 (Homo sapiens, UniProt Q9UK32); conditions: 1 uM
[2] = Half life in cynomolgus monkey at 1 mg/kg, iv; type: ADME, organism-based, Macaca fascicularis; set-up: dose 1 mg/kg, route intravenous; conditions: in vivo
How it was run: (§1)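 Dog and monkey PK. IV 0.5 mL/kg in 40% HPβCD via the saphenous vein. Oral dosing was 1 mL/kg by gavage in dogs and 2 mL/kg by nasogastric tube in monkeys, after an overnight fast. Serial femoral-vein blood was taken into heparin over 24 h. Plasma was acetonitrile-precipitated and analysed by LC-MS/MS. Parameters were noncompartmental, n = 3, mean ± SEM.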

[3] = Plasma concentration in SCID mouse xenografted with human KARPAS299 cells expressing NPM-ALK at 30 mg/kg, po after 24 hrs by LC-MS/MS analysis; type: ADME, organism-based, KARPAS-299; set-up: dose 30 mg/kg, route oral
How it was run: (§2)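 Pharmacodynamic study: SCID mice bearing subcutaneous Karpas-299 xenografts given single 30 mg/kg oral dose; plasma drug levels measured by LCMS/MS, reported as mean ± SEM.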

[4] = Drug level in SCID mouse tumor xenografted with human KARPAS299 cells expressing NPM-ALK at 30 mg/kg, po after 2 hrs by LC-MS/MS analysis; type: ADME, organism-based, Neoplasm, KARPAS-299; set-up: dose 30 mg/kg, route oral; conditions: read-out: Drug uptake
[5] = Drug level in SCID mouse tumor xenografted with human KARPAS299 cells expressing NPM-ALK at 30 mg/kg, po after 24 hrs by LC-MS/MS analysis; type: ADME, organism-based, Neoplasm, KARPAS-299; set-up: dose 30 mg/kg, route oral; conditions: read-out: Drug uptake
[6] = AUC in cynomolgus monkey at 10 mg/kg, po; type: ADME, organism-based, Macaca fascicularis; set-up: dose 10 mg/kg, route oral; conditions: plasma
How it was run: as §1

[7] = AUC (0 to 12 hrs) in rat 30 mg/kg, po; type: ADME, organism-based; set-up: time < 12 hr, dose 30 mg/kg, route oral; conditions: plasma
How it was run: (§3)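 Rat oral dose escalation at 10, 30, 55 and 100 mg/kg. Gavage at 5 mL/kg in 40% HPβCD after an overnight fast. Serial tail-vein blood was drawn into heparinized tubes. Plasma was protein-precipitated with acetonitrile and assayed by LC-MS/MS. Cmax and AUC0–12 were derived noncompartmentally; n = 2 at 10 mg/kg.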

[8] = Plasma concentration in SCID mouse xenografted with human KARPAS299 cells expressing NPM-ALK at 30 mg/kg, po after 12 hrs by LC-MS/MS analysis; type: ADME, organism-based, KARPAS-299; set-up: dose 30 mg/kg, route oral
How it was run: as §2

[9] = Plasma concentration in SCID/beige mouse xenografted with human KARPAS299 cells expressing NPM-ALK at 10 mg/kg, po bid after 2 hrs post last dose by LC-MS/MS analysis; type: ADME, organism-based, KARPAS-299; set-up: dose 10 mg/kg, route oral
How it was run: (§4)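 Female SCID/beige mice (6–8 weeks), Karpas-299 cells implanted sc in left flank; at ~600 mm³ randomized (8–10/group), dosed orally in PEG400, 100 μL, b.i.d. for 12 days. Body weight every 2–3 days; plasma and tumor sampled 2 h after final dose, drug by LCMS/MS; Mann–Whitney rank sum statistics.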

Rattus norvegicus = test: Ratio of Cmax at 10 mg/kg, po to Cmax at 100 mg/kg, po in rat; type: ADME, organism-based; conditions: in vivo
How it was run: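 Oral dose-escalation PK study in rats at 10, 30, 55 and 100 mg/kg. […] The ratio compares the 10 mg/kg value with the 100 mg/kg value.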

[10] = AUC in Beagle dog at 10 mg/kg, po; type: ADME, organism-based, Canis lupus familiaris; set-up: dose 10 mg/kg, route oral; conditions: plasma
How it was run: as §1

[11] = target: Receptor-type tyrosine-protein kinase FLT3 (Homo sapiens, UniProt P36888); test: Inhibition of human Flt3
How it was run: (§5)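 Millipore KinaseProfiler activity assays on a 259-kinase panel; kinases inhibited by ≥90% at 1 μM then taken to full IC50 determination.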

[12] = Half life in CD-1 mouse at 10 mg/kg, po; type: ADME, organism-based; set-up: dose 10 mg/kg, route oral; conditions: in vivo
How it was run: (§6)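 Mouse PK. IV via the lateral tail vein in 3% DMSO/30% Solutol/67% PBS, or oral gavage in 100% PEG400, 100 μL dose volume, after an overnight fast. Trunk blood was taken from three mice per time point over 6 h. Plasma was acetonitrile-precipitated and analysed by LC-MS/MS. Parameters were derived noncompartmentally.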

[13] = Volume of distribution in CD-1 mouse at 1 mg/kg, iv; type: ADME, organism-based; set-up: dose 1 mg/kg, route intravenous; conditions: in vivo
How it was run: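 Mouse IV PK: lateral tail vein dosing, 100 μL in 3% DMSO/30% Solutol/67% PBS; trunk blood from three mice per time point over 6 h. Plasma precipitated with acetonitrile, drug quantified by LCMS/MS against internal standard; noncompartmental analysis.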

[14] = target: Mitogen-activated protein kinase kinase kinase kinase 2 (Homo sapiens) (UniProt Q12851); conditions: 1 uM
Chain of Mitogen-activated protein kinase kinase kinase kinase 2 (Homo sapiens) (Q12851 whole entry): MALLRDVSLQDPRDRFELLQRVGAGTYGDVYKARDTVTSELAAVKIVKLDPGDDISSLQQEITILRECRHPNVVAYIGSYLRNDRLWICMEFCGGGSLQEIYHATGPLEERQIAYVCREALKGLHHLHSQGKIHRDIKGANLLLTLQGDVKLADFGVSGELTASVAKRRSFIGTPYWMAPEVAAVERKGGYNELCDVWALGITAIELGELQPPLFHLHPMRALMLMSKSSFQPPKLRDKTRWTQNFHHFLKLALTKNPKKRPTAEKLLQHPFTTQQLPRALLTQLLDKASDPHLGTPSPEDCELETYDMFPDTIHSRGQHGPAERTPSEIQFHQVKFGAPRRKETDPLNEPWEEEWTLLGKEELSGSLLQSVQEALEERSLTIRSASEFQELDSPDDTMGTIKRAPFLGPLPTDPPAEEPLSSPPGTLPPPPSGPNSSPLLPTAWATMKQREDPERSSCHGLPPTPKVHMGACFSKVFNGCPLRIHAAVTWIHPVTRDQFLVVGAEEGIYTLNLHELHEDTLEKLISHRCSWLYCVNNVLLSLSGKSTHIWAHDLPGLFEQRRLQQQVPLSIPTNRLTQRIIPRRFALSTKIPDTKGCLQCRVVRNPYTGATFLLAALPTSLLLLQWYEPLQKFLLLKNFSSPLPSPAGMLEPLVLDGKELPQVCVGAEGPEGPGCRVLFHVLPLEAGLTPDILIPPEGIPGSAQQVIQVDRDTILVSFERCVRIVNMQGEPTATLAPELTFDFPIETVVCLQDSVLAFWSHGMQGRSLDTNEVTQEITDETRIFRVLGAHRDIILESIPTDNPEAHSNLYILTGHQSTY

[15] = AUC in SCID mouse at 10 mg/kg, po; type: ADME, organism-based; set-up: dose 10 mg/kg, route oral; conditions: plasma
How it was run: as §6

[16] = target: T1, Ribosomal protein S6 kinase alpha-6; test: Inhibition of human Rsk4
How it was run: as §5

[17] = Cmax in rat at 30 mg/kg, po; type: ADME, organism-based; set-up: dose 30 mg/kg, route oral; conditions: in vivo
How it was run: as §3

[18] = AUC in SCID mouse at 1 mg/kg, iv; type: ADME, organism-based; set-up: dose 1 mg/kg, route intravenous; conditions: plasma
How it was run: as §6

Mus musculus [19] = test: Toxicity in SCID mouse xenografted with human KARPAS299 cells expressing NPM-ALK assessed as effect on body weight at 10 to 30 mg/kg, po bid; type: organism-based, KARPAS-299; set-up: dose 10-30 mg/kg, route oral; conditions: in vivo
How it was run: as §4

Focal adhesion kinase 1 = Focal adhesion kinase 1 (Homo sapiens, UniProt Q05397); test: Inhibition of human FAK
Chain of Focal adhesion kinase 1 (Q05397 whole entry): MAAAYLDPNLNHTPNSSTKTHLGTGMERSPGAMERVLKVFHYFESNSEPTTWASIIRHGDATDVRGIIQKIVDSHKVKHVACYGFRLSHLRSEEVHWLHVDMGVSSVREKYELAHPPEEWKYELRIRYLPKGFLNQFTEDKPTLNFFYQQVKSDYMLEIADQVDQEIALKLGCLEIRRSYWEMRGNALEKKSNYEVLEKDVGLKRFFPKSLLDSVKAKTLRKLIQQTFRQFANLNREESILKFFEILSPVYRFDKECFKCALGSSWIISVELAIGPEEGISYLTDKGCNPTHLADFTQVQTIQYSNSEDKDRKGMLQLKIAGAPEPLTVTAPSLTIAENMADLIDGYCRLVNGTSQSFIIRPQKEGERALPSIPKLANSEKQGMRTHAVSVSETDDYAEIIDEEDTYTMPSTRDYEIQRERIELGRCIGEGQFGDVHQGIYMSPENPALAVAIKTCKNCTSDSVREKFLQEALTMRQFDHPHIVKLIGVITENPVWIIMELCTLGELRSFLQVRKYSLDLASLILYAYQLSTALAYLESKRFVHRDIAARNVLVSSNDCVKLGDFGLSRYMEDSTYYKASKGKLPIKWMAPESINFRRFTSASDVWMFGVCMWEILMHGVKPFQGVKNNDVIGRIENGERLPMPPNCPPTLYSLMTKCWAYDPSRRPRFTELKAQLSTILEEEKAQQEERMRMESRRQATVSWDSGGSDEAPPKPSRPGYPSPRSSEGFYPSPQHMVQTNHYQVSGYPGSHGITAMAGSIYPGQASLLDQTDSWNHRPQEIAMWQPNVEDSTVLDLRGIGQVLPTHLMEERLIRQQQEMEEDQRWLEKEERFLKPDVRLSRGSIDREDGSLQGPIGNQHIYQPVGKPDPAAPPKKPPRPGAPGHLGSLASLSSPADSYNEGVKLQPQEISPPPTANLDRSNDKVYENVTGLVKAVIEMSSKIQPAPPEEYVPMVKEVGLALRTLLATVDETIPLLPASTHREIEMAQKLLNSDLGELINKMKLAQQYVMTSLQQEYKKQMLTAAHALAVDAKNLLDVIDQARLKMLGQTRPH
How it was run: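 Commercial activity-assay panel of 259 kinases. Each kinase was first screened at 1 μM, and those inhibited by ≥90% went on to full IC50 determination.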

Activated CDC42 kinase 1 [20] = target: T2, Activated CDC42 kinase 1 (Homo sapiens, UniProt Q07912); test: Inhibition of human ACK1
[21] = Tmax in CD-1 mouse at 10 mg/kg, po; type: ADME, organism-based; set-up: dose 10 mg/kg, route oral; conditions: in vivo
How it was run: (§7)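 Mouse oral PK: overnight fast, gavage of 100 μL in 100% PEG400; trunk blood from three mice per time point over 6 h; plasma acetonitrile-precipitated and analysed by LCMS/MS, noncompartmental parameters.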

[22] = Cmax in Beagle dog at 10 mg/kg, po; type: ADME, organism-based, Canis lupus familiaris; set-up: dose 10 mg/kg, route oral; conditions: in vivo
How it was run: as §1

SH-SY5Y = test: Antitumor activity against human SH-SY5Y cells expressing ALK mutant R1275Q assessed as growth inhibition administered as po bid; type: functional, organism-based
Mus musculus [23] = test: Inhibition of NPM-ALK phosphorylation in human KARPAS299 cells xenografted in SCID mouse tumor at 30 mg/kg, po qd after 12 hrs by immunoblotting; type: functional; conditions: KARPAS-299, 12 h
How it was run: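 SCID mice bearing sc Karpas-299 xenografts received a single 30 mg/kg oral dose. Phospho- and total NPM-ALK in tumour samples were detected by immunoblotting, and relative NPM-ALK phosphorylation was calculated.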

[24] = Half life in CD-1 mouse at 1 mg/kg, iv; type: ADME, organism-based; set-up: dose 1 mg/kg, route intravenous; conditions: in vivo
How it was run: as §6

[25] = Tmax in SCID mouse at 10 mg/kg, po; type: ADME, organism-based; set-up: dose 10 mg/kg, route oral; conditions: in vivo
How it was run: as §7

Activated CDC42 kinase 1 [26] = target: T2, Activated CDC42 kinase 1; conditions: 1 uM
[27] = AUC (0 to 12 hrs) in rat 10 mg/kg, po; type: ADME, organism-based; set-up: time < 12 hr, dose 10 mg/kg, route oral; conditions: plasma
How it was run: as §3

[28] = target: ALK tyrosine kinase receptor (Homo sapiens, UniProt Q9UM73); test: Inhibition of human ALK cytoplasmic domain expressed in baculovirus using GST-PLCgamma as substrate preincubated for 15 mins before substrate addition measured after 1 hr by time resolved fluorescence assay
Chain of ALK tyrosine kinase receptor (Q9UM73 whole entry, the tested form may be a part): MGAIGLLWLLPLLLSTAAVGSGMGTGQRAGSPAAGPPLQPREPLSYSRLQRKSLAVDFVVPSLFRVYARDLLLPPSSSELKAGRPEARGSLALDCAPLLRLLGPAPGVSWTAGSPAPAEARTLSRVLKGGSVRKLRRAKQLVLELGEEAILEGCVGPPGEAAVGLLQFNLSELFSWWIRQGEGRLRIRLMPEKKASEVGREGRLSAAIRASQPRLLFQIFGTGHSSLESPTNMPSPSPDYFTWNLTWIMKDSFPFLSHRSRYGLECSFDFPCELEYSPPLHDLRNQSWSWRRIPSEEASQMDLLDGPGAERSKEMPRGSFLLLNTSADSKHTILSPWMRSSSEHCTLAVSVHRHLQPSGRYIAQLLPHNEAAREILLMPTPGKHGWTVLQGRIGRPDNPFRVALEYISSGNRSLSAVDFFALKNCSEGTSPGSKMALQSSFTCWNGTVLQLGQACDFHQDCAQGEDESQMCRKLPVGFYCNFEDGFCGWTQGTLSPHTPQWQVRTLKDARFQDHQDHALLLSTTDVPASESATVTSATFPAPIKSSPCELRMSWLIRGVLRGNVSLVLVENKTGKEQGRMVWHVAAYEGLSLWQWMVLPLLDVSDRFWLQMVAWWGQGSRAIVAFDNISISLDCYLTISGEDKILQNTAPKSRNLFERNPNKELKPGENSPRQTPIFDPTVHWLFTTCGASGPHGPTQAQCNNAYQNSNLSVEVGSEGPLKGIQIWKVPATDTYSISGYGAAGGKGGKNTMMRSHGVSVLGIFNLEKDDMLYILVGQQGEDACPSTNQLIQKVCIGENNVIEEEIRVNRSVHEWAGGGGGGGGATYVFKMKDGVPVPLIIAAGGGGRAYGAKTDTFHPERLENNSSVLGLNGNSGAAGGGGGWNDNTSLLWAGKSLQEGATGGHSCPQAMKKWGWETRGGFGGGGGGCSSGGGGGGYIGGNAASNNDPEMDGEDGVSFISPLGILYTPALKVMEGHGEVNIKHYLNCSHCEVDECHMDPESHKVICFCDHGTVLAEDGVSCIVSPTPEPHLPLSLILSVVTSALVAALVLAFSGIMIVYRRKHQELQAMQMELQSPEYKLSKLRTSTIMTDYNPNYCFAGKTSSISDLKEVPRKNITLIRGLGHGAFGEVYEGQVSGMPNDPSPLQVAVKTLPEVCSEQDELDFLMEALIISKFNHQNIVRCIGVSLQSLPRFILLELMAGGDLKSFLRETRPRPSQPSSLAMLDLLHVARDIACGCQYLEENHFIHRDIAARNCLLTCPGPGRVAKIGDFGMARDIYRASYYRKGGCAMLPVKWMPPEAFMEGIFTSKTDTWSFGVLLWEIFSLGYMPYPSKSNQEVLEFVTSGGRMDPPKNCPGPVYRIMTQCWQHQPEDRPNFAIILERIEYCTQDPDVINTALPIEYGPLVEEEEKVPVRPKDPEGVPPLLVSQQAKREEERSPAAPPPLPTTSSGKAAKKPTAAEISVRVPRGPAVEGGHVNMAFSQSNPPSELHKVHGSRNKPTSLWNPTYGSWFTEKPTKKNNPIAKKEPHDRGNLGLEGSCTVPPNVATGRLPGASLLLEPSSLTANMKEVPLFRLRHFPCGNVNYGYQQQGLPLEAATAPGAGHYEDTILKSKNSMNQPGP

[29] = Drug level in SCID mouse tumor xenografted with human KARPAS299 cells expressing NPM-ALK at 30 mg/kg, po after 12 hrs by LC-MS/MS analysis; type: ADME, organism-based, Neoplasm, KARPAS-299; set-up: dose 30 mg/kg, route oral; conditions: read-out: Drug uptake

T1 sequence (Q9UK32 whole entry): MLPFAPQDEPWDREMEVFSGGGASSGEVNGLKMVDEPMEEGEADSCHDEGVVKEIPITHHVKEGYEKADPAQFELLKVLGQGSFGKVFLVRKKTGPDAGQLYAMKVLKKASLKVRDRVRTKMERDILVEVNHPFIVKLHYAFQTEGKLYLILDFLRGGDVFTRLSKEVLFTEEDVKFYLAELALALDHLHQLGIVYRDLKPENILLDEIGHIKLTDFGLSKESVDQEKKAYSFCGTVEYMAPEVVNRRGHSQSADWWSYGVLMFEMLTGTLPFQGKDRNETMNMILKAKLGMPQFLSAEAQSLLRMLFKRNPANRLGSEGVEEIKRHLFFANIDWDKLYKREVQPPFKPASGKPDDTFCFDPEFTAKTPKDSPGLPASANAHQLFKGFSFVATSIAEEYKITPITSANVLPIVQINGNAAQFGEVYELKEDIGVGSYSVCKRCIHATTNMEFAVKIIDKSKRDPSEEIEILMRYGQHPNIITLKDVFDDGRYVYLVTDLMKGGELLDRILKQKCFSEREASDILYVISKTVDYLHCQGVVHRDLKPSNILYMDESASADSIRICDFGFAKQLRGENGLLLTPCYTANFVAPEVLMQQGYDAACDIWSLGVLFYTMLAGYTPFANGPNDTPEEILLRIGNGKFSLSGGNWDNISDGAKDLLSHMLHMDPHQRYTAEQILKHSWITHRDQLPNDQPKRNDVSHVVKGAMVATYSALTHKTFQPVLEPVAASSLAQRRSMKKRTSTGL

Work on `COc1c(Nc2ncc(Cl)c(N[C@H]3[C@@H](C(N)=O)[C@@H]4C=C[C@H]3C4)n2)ccc2c1CC[C@@H](N1CCOCC1)CC2` yielded an inhibition [1] of over 90%, a half-life [2] of 1.2 h and a concentration at 24 h [3] of 12 ng/mL. For the same molecule, the concentration at 2 h [4] was 2630 ng/g, the concentration at 24 h [5] was 100 ng/g and the AUC [6] was 954 ng·h/mL. For the same molecule, the AUC(0-t) at 12 h [7] was 10900 ng·h/mL, the concentration at 12 h [8] was 1570 ng/mL and the concentration at 2 h [9] was 1960 ng/mL. The Ratio (Rattus norvegicus) was 9, the AUC [10] was 2130 ng·h/mL and the IC50 [11] was 88 nM. The half-life [12] was 2.3 h, the Vd [13] was 1.8 L/kg and the inhibition [14] was over 90%. For the same molecule, the AUC [15] was 21400 ng·h/mL, the IC50 [16] was 19 nM and the Cmax [17] was 1010 ng/mL. For the same molecule, the AUC [18] was 3020 ng·h/mL, the Activity (Mus musculus [19]) was “Non-toxic” and the IC50 (Focal adhesion kinase 1) was 133 nM. It also gave an IC50 (Activated CDC42 kinase 1 [20]) of 41 nM, a Tmax [21] of 0.25 h and a Cmax [22] of 427 ng/mL. The “growth inhibition (GI)” value (SH-SY5Y) was “Active”, the inhibition in vivo at 30 mg/kg (Mus musculus [23]) was over 90% and the half-life [24] was 0.7 h. It also gave a Tmax [25] of 1 h, an inhibition (Activated CDC42 kinase 1 [26]) of over 90% and an AUC(0-t) at 12 h [27] of 2570 ng·h/mL. The IC50 [28] was 1.9 nM and the concentration at 12 h [29] was 1460 ng/g.
